Laboratory results: ChEMBL document CHEMBL1143279, “Synthesis, reduction potentials, and antitubercular activity of ring A/B analogues of the bioreductive drug (6S)-2-nitro-6-{[4-(trifluoromethoxy)benzyl]oxy}-6,7-dihydro-5H-imidazo[2,1-b][1,3]oxazine (PA-824)” (J Med Chem, 2009)
Converted amounts (≈) assume the structure as drawn.

Experiments:
[1] = test system: Mycobacterium tuberculosis; assay: Antimicrobial activity against Mycobacterium tuberculosis after 8 days in aerobic condition by alamar blue assay; assay type: functional; conditions: 192 h
Outline: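 Replicating M. tb was tested in an 8-day microplate assay. Alamar blue was added on day 7 to measure growth. The MIC was taken as the lowest drug concentration giving >90% inhibition.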

[2] = test system: Mycobacterium tuberculosis; assay: Antimicrobial activity against Mycobacterium tuberculosis after 11 days under anaerobic condition by luminescence-based low oxygen recovery assay; assay type: functional; conditions: 264 h
Vero = assay: Cytotoxicity against african green monkey Vero cells after 72 hrs; assay type: cell-based; conditions: Chlorocebus sabaeus
Outline: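 VERO (CCL-81) monolayers exposed 72 h to 3-fold serial dilutions of compound. Viability read by tetrazolium dye reduction, product absorbance at 490 nm. Untreated cells set 0% inhibition, SDS-lysed cells 100% inhibition.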

[3] = test system: Mycobacterium tuberculosis; assay: Antimicrobial activity against Mycobacterium tuberculosis assessed as growth inhibition at 100 uM after 11 days under anaerobic condition by luminescence-based low oxygen recovery assay; assay type: functional; conditions: 264 h
[4] = test system: Mycobacterium tuberculosis; assay: Antimicrobial activity against Mycobacterium tuberculosis assessed as growth inhibition at 100 uM after 8 days under aerobic condition by alamar blue assay; assay type: functional; conditions: 192 h

## O=[N+]([O-])c1cn2c(n1)SCC(OCc1ccc(OC(F)(F)F)cc1)C2 (stereo unspecified)
[1]
  MIC: 1.1 µM (≈ 0.413 µg/mL)
[2]
  MIC: 13 µM (≈ 4.88 µg/mL)
Vero
  IC50: > 128 µM

## CN1CC(OCc2ccc(OCc3ccccc3)cc2)Cn2nc([N+](=O)[O-])cc21 (stereo unspecified)
[1]
  MIC: > 128 µM
[2]
  MIC: > 128 µM
[3]
  inhibition at 100 µM: 3%
[4]
  inhibition at 100 µM: 58%
Vero
  IC50: > 128 µM

## O=[N+]([O-])c1cn2c(n1)OCC(OCc1ccc(OCc3ccccc3)cc1)C2 (stereo unspecified)
Vero
  IC50: > 128 µM

## O=[N+]([O-])c1cc2n(n1)CC(OCc1ccc(OC(F)(F)F)cc1)CN2 (stereo unspecified)
[1]
  MIC: > 128 µM
[2]
  MIC: 111 µM (≈ 39.8 µg/mL)
[4]
  inhibition at 100 µM: 61%

## O=[N+]([O-])c1cn2c(n1)CCC(OCc1ccc(OCc3ccccc3)cc1)C2 (stereo unspecified)
[1]
  MIC: > 128 µM
[2]
  MIC: > 128 µM
[3]
  inhibition at 100 µM: 49%
[4]
  inhibition at 100 µM: 5%

## O=[N+]([O-])c1cc2n(n1)CC(OCc1ccc(OC(F)(F)F)cc1)CO2 (stereo unspecified)
[1]
  MIC: > 128 µM
[3]
  inhibition at 100 µM: 86%
[4]
  inhibition at 100 µM: 89%
Vero
  IC50: 88 µM

## O=[N+]([O-])c1cn2c(n1)NCC(OCc1ccc(OC(F)(F)F)cc1)C2 (stereo unspecified)
[1]
  MIC: > 128 µM
[2]
  MIC: > 128 µM
[3]
  inhibition at 100 µM: 64%
[4]
  inhibition at 100 µM: 63%

## O=[N+]([O-])c1cn2c(n1)[S+]([O-])CC(OCc1ccc(OCc3ccccc3)cc1)C2 (stereo unspecified)
[1]
  MIC: > 128 µM
[2]
  MIC: > 128 µM
[3]
  inhibition at 100 µM: 20%
[4]
  inhibition at 100 µM: 23%
Vero
  IC50: 63 µM

## O=[N+]([O-])c1cc2n(n1)CC(OCc1ccc(OCc3ccccc3)cc1)CN2 (stereo unspecified)
[1]
  MIC: > 128 µM
[2]
  MIC: > 128 µM
[3]
  inhibition at 100 µM: 41%
[4]
  inhibition at 100 µM: 55%

## O=[N+]([O-])c1cc2n(n1)CC(OCc1ccc(OCc3ccccc3)cc1)CO2 (stereo unspecified)
[1]
  MIC: > 128 µM
[2]
  MIC: > 128 µM
[3]
  inhibition at 100 µM: 19%
[4]
  inhibition at 100 µM: 38%
Vero
  IC50: 82 µM

## O=[N+]([O-])c1nc2n(n1)C[C@@H](OCc1ccc(OC(F)(F)F)cc1)CO2
[1]
  MIC: > 128 µM
[4]
  inhibition at 100 µM: 84%
Vero
  IC50: > 128 µM

## O=[N+]([O-])c1cn2c(n1)OCC(OCc1ccc(OC(F)(F)F)cc1)C2 (stereo unspecified)
Vero
  IC50: > 128 µM

## O=[N+]([O-])c1cn2c(n1)SCC(OCc1ccc(OCc3ccccc3)cc1)C2 (stereo unspecified)
[1]
  MIC: 1.1 µM (≈ 0.437 µg/mL)
[2]
  MIC: 11 µM (≈ 4.37 µg/mL)
Vero
  IC50: > 128 µM

## O=[N+]([O-])c1nc2n(n1)C[C@H](OCc1ccc(OCc3ccccc3)cc1)CO2
[1]
  MIC: > 128 µM
[4]
  inhibition at 100 µM: 18%

## O=[N+]([O-])c1cn2c(n1)CCC(OCc1ccc(OC(F)(F)F)cc1)C2 (stereo unspecified)
[1]
  MIC: 126 µM (≈ 45 µg/mL)
[2]
  MIC: > 128 µM
[3]
  inhibition at 100 µM: 75%

## O=[N+]([O-])c1cn2c(n1)[S+]([O-])CC(OCc1ccc(OC(F)(F)F)cc1)C2 (stereo unspecified)
[1]
  MIC: > 128 µM
[2]
  MIC: 92 µM (≈ 36 µg/mL)
[4]
  inhibition at 100 µM: 87%
Vero
  IC50: > 128 µM

## CN1CC(OCc2ccc(OC(F)(F)F)cc2)Cn2nc([N+](=O)[O-])cc21 (stereo unspecified)
[1]
  MIC: > 128 µM
[2]
  MIC: > 128 µM
[3]
  inhibition at 100 µM: 37%
[4]
  inhibition at 100 µM: 61%
Vero
  IC50: > 128 µM

## O=[N+]([O-])c1nc2n(n1)C[C@H](OCc1ccc(OC(F)(F)F)cc1)CO2
[1]
  MIC: > 128 µM
[4]
  inhibition at 100 µM: 81%
Vero
  IC50: > 128 µM

## O=[N+]([O-])c1cn2c(n1)S(=O)(=O)CC(OCc1ccc(OC(F)(F)F)cc1)C2 (stereo unspecified)
[1]
  MIC: > 128 µM
[2]
  MIC: 89 µM (≈ 36.3 µg/mL)
[4]
  inhibition at 100 µM: 89%
Vero
  IC50: > 128 µM

## O=[N+]([O-])c1cn2c(n1)S(=O)(=O)CC(OCc1ccc(OCc3ccccc3)cc1)C2 (stereo unspecified)
[1]
  MIC: > 128 µM
[2]
  MIC: > 128 µM
[3]
  inhibition at 100 µM: 79%
[4]
  inhibition at 100 µM: 61%
Vero
  IC50: > 128 µM
